# Measured values as given in article PMC6570502 (Chembiochem : a European journal of chemical biology, 2019).
# Residue numbers refer to the chain shown, from its start.
# Columns and labels:
# Type in all cases: biochemical
# KDM4A N198G mutant = biological target: T1, KDM4A N198G mutant (Homo sapiens, UniProt O75164, N198G); test: MALDI demethylase assay, H3K9me3 substrate peptide, N198G mutant
# T1 sequence (O75164 1-1064 N198G): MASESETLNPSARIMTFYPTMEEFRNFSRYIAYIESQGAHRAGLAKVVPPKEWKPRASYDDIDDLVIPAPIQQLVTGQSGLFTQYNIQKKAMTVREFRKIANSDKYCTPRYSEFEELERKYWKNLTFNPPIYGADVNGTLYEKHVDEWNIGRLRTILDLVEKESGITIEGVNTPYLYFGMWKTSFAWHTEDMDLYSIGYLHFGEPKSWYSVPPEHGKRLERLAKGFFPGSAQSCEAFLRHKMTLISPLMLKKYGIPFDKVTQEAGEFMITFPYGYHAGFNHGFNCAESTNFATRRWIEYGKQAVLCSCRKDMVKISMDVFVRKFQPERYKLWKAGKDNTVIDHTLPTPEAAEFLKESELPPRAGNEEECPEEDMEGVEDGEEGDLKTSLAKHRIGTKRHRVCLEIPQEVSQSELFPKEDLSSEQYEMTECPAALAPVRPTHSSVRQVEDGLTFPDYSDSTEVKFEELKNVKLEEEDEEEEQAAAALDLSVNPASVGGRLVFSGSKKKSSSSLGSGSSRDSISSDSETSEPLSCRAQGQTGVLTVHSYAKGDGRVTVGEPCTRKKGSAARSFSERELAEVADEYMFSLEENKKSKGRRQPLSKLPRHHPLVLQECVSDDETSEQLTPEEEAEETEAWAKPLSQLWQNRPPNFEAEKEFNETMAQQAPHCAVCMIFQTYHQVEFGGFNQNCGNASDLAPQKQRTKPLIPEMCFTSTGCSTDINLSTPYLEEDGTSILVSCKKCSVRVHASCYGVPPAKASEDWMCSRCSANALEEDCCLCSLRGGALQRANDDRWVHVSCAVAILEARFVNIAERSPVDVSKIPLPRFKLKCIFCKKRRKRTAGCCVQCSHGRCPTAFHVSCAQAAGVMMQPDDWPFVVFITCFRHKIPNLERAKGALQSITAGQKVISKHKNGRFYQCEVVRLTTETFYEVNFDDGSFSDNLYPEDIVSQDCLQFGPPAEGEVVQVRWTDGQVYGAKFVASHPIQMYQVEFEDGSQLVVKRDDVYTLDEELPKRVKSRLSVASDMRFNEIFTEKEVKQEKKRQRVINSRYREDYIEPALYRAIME
# wild type KDM4A = biological target: T2, wild type KDM4A (Homo sapiens, UniProt O75164); test: MALDI demethylase assay, H3K9me3 substrate peptide, wild type enzyme; conditions: 3 mM compound
# T2 sequence (O75164 1-1064): T1 sequence (O75164 1-1064 N198G) with G198N
# KDM4A N198A mutant [1] = biological target: T3, KDM4A N198A mutant (Homo sapiens, UniProt O75164, N198A); test: MALDI demethylase assay, H3K9me3 substrate peptide, N198A mutant; conditions: for inhibition of demethylase activity: 100 μM compound, 50 μM 2KG, MALDI-MS; for IC50: MALDI demethylase assay, dose-dependent
# T3 sequence (O75164 1-1064 N198A): T1 sequence (O75164 1-1064 N198G) with G198A
# KDM4A N198A mutant [2] = biological target: T3, KDM4A N198A mutant; test: Demethylation of full-length H3Kc9me3 by western blot with H3K9me3 antibody; conditions: in presence of 2KG
# Summary of the method: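 Substrate is full-length histone H3 carrying a trimethyl-lysine analogue at K9 (H3KC9me3), installed chemically by the thialysine approach and verified by ESI-HRMS. The substrate is incubated with the KDM4A N198A mutant. Remaining K9 trimethylation is then detected by western blot with an anti-H3K9me3 antibody.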
Molecule,"inhibition of demethylase activity (KDM4A N198G mutant; 100 μM compound, 50 μM 2KG, MALDI-MS)","IC50 (KDM4A N198G mutant; N198G mutant, MALDI demethylase assay)",inhibition of wild type KDM4A (wild type KDM4A),inhibition of demethylase activity (KDM4A N198A mutant [1]),selectivity over the wild type enzyme (KDM4A N198A mutant [1]; N198A mutant vs wild type KDM4A),IC50 (KDM4A N198A mutant [1]; N198A mutant),inhibition of demethylation of full-length H3Kc9me3 (KDM4A N198A mutant [2]),"Hill slope (KDM4A N198A mutant [1]; N198A mutant, dose-response of IC50 experiment)"
"CC(C)C[C@H](NC(=O)C(=O)O)C(=O)O [compound 7, leucine-NOG]",inhibited,288 µM,,,,,,
propyl-NOG [compound 5],,,no more than 30%,significantly inhibited,more than 20 fold,80 µM,,
"CCC(NC(=O)C(=O)O)C(=O)O (centres unmarked) [compound 3, ethyl-NOG]",,,About 50%,significantly inhibited,,139 µM,significantly inhibited,−1.06
